# In PubChem BioAssay AID463079 (The Scripps Research Institute Molecular Screening Center, 2010):
# The campaign covered roughly 330,000 compounds. About 2,000 (0.61%) were called active. The sample as a whole holds a higher share of actives than the screen did. Unmarked numbers belong to inactive results.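 How the source made its calls: active means inhibition above that plate's mean sample inhibition plus 3 SD (cut at about 26% in these data); inactive means the rest.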
# Test: ATP-evoked calcium signal inhibitors, parental CHO, primary screen, counter-screen for OX1R antagonist project, cell-based, fluorescence, Fluo-8 calcium dye (AID 463079);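 further: 0% = ATP-challenged DMSO wells and 100% = DMSO wells without ATP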
# Conditions: parental CHO-K1, ATP-induced calcium, Fluo-8 fluorescence; at 5.6 µM; hits give high values
# Outline: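 test system = CHO parental line | reagent = ATP stimulus | measured by = intracellular calcium via Fluo-8 no-wash fluorescent dye | control set = ATP and no-ATP DMSO wells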
row,SMILES,inhibition
1,O=C1C2(Cl)C3(Cl)C4(Cl)C(Cl)(Cl)C5(Cl)C3(Cl)C1(Cl)C5(Cl)C24Cl (stereo not given),48.6% (active)
2,CN(C)S(=O)(=O)c1cc(C(=O)N2CCC(C(=O)O)(c3ccccc3)CC2)ccc1Cl,-3.89%
3,CC1=C(C(=O)Nc2ccccc2)S(=O)(=O)CCO1,-5.31%
4,Nc1ccc([N+](=O)[O-])cc1,-2.28%
5,CCN(CC)C(=O)c1ccc(NC(=O)c2cc(-n3cnnc3)ccc2Cl)cc1,-4.65%
6,CN1CCC(N(C)Cc2cccnc2)CC1,-10.6%
7,CCOC(=O)c1c(C)c(C(=O)N2CCC3(CC2)OCCO3)c(C)n1CC,-3.29%
8,ClC(Cl)(Cl)c1ccccc1,2.74%
9,Cc1cccc(OP(=O)(Oc2cccc(C)c2)OC(c2ccccc2)C(F)(F)F)c1 (stereo not given),43% (active)
10,COC(=O)N(c1ccc(OC)cc1)P1(=S)OCCC(C)O1 (stereo not given),-5.5%
11,CCN(CC)P(=O)(Oc1cccc(C)c1)N(CC)CC,-16.2%
12,O=C(CSC1c2ccccc2-c2ccccc21)N/N=C/c1ccccc1,-10.8%
13,CCCCCCCCCCCCn1ccc(=N)cc1,40% (active)
14,c1ccc(CC2CCCCN2)cc1 (stereo not given),-2.34%
15,O=C1NC(=O)C(CCc2ccccn2)(Cc2cccc(Cl)c2Cl)C(=O)N1c1ccc(Br)cc1 (stereo not given),-47.9%
